# Assays:
# Prothrombin = Prothrombin (Homo sapiens, UniProt P00734); assay: Inhibition of human thrombin
# Plasma = assay: Anticoagulant potency in human plasma assessed as concentration required to double prothrombin time; format: functional
# Coagulation factor X = Coagulation factor X (Homo sapiens, UniProt P00742); assay: Inhibition of human factor 10a
# Procedure, shortened: (§1)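 Ki values were measured against the purified human enzymes.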
# Trypsin = Trypsin (Homo sapiens, UniProt P07477+P07478+P35030); assay: Inhibition of human trypsin; format: protein assay; procedure, shortened: as §1
# [1] = Apparent permeability across Caco-2 cells; format: ADME, cell-based; settings: human
# [2] = Clearance in dog at 0.5 mg/kg, iv and 0.2 mg/kg, po; format: ADME, organism-based, Canis lupus familiaris; settings: in vivo
# Procedure, shortened: (§2)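 Cassette (N-in-1) dosing, with compounds given together at 0.5 mg/kg iv and 0.2 mg/kg po; one animal per route (n = 1). Clearance, steady-state volume of distribution, oral half-life and oral bioavailability (F%) were derived from plasma levels.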
# [3] = Half life in dog at 0.2 mg/kg, po; format: ADME, organism-based, Canis lupus familiaris; design: dose 0.2 mg/kg, route oral; settings: in vivo; procedure, shortened: as §2
# [4] = Oral bioavailability in dog at 0.2 mg/kg; format: ADME, organism-based, Canis lupus familiaris; settings: in vivo; procedure, shortened: as §2
# [5] = (§3) Volume of distribution at steady state in dog at 0.5 mg/kg, iv and 0.2 mg/kg, po; format: ADME, organism-based, Canis lupus familiaris; settings: in vivo, read-out: Vdss; procedure, shortened: as §2
# Canis familiaris = assay: as §3; format: ADME, organism-based, Canis lupus familiaris; settings: in vivo; procedure, shortened: as §2
# Coagulation factor X, sequence (P00742 41-179 limits assumed): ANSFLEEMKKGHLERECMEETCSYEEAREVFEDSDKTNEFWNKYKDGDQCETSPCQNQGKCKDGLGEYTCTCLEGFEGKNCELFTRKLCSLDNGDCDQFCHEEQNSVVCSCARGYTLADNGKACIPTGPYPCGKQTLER
# Coagulation factor X, sequence (P00742 235-488 limits assumed): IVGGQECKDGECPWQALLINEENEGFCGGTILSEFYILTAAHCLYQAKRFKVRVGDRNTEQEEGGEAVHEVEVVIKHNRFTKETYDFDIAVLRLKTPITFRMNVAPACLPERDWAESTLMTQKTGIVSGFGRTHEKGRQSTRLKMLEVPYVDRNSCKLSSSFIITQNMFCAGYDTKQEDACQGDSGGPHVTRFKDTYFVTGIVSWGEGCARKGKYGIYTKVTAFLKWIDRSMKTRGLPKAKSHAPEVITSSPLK
Ki (Prothrombin),Ki (Coagulation factor X),Ki (Trypsin),SMILES,also measured
> 20000 nM,0.82 nM,–,CS(=O)(=O)c1ccccc1-c1ccc2c(c1)CCN2C(=O)c1cc(C(N)=O)nn1-c1ccc2onc(N)c2c1,Activity (Plasma): 41 µM
19200 nM,19 nM,–,CN(C)Cc1ccccc1-c1ccc2c(c1)CCN2C(=O)c1cc(C(F)(F)F)nn1-c1ccc2onc(N)c2c1,–
–,1 nM,> 20000 nM,CN(C)Cc1ccccc1-c1ccc2c(c1)CCN2C(=O)c1cc(C(N)=O)nn1-c1ccc2onc(N)c2c1,Papp [1]: 0.3 ×10⁻⁶ cm/s; Activity (Plasma): 3 µM
–,1400 nM,–,CS(=O)(=O)c1ccccc1-c1ccc2c(c1)N(C(=O)c1cc(C(N)=O)nn1-c1ccc3onc(N)c3c1)CC2,–
–,2.4 nM,–,NC(=O)c1cc(C(=O)N2CCc3cc(N4CCCCC4=O)ccc32)n(-c2ccc3onc(N)c3c2)n1,clearance [2]: 3.67 mL/min/kg; half-life [3]: 1.6 h; bioavailability [4]: 6%; Papp [1]: 0.1 ×10⁻⁶ cm/s; Activity (Plasma): 3.3 µM; Vd [5]: 0.2 L/kg
–,15 nM,–,NC(=O)c1cc(C(=O)N2CCc3cc(N4CCCCCC4=O)ccc32)n(-c2ccc3onc(N)c3c2)n1,–
> 21000 nM,71 nM,–,CS(=O)(=O)c1ccccc1-c1ccc2c(c1)OCCN2C(=O)c1cc(C(F)(F)F)nn1-c1ccc2onc(N)c2c1,–
–,2.2 nM,–,CN(C)Cc1nccn1-c1ccc2c(c1)CCN2C(=O)c1cc(C(N)=O)nn1-c1ccc2onc(N)c2c1,–
–,4.8 nM,–,CC(=O)N(C)Cc1nccn1-c1ccc2c(c1)CCN2C(=O)c1cc(C(N)=O)nn1-c1ccc2onc(N)c2c1,–
> 21000 nM,1.5 nM,> 2500 nM,CS(=O)(=O)c1ccccc1-c1ccc2c(c1)CCN2C(=O)c1cc(C(F)(F)F)nn1-c1ccc2onc(N)c2c1,Activity (Plasma): 26 µM
–,1100 nM,–,NC(=O)c1cc(C(=O)N2CCc3ccc(N4CCCCCC4=O)cc32)n(-c2ccc3onc(N)c3c2)n1,–
> 6300 nM,2000 nM,> 4200 nM,CS(=O)(=O)c1ccccc1-c1ccc2c(c1)CCCN2C(=O)c1cc(C(F)(F)F)nn1-c1ccc2onc(N)c2c1,–
> 21000 nM,500 nM,> 4200 nM,CS(=O)(=O)c1ccccc1-c1ccc2c(c1)C(=O)CCN2C(=O)c1cc(C(F)(F)F)nn1-c1ccc2onc(N)c2c1,–
–,350 nM,–,CN(C)CC(=O)N(C)c1ccc2c(c1)N(C(=O)c1cc(C(N)=O)nn1-c1ccc3onc(N)c3c1)CC2,–
–,6.9 nM,–,CN(Cc1nccn1-c1ccc2c(c1)CCN2C(=O)c1cc(C(N)=O)nn1-c1ccc2onc(N)c2c1)S(C)(=O)=O,–
> 6300 nM,3400 nM,> 4200 nM,Nc1noc2ccc(-n3nc(C(F)(F)F)cc3C(=O)N3CCCCc4cc(-c5ccccc5S(N)(=O)=O)ccc43)cc12,–
15000 nM,4.9 nM,> 40000 nM,Nc1noc2ccc(-n3nc(C(F)(F)F)cc3C(=O)N3CCc4cc(-c5ccccc5CN5CCCC5)ccc43)cc12,clearance [2]: 123 mL/min/kg; Vd [5]: 20 L/kg
–,0.63 nM,–,NC(=O)c1cc(C(=O)N2CCc3cc(-c4ccccc4CN4CCCC4)ccc32)n(-c2ccc3onc(N)c3c2)n1,clearance [2]: 59.5 mL/min/kg; Papp [1]: 0.7 ×10⁻⁶ cm/s; Activity (Plasma): 2.1 µM; Vd [5]: 6.2 L/kg
–,0.2 nM,–,NC(=O)c1cc(C(=O)N2CCc3cc(-n4ccccc4=O)ccc32)n(-c2ccc3onc(N)c3c2)n1,Papp [1]: 0.1 ×10⁻⁶ cm/s; Activity (Plasma): 1.9 µM
–,6.8 nM,–,CN(C)CC(=O)N(C)c1ccc2c(c1)CCN2C(=O)c1cc(C(N)=O)nn1-c1ccc2onc(N)c2c1,–
> 21000 nM,2.7 nM,> 2500 nM,Nc1noc2ccc(-n3nc(C(F)(F)F)cc3C(=O)N3CCc4cc(-c5ccccc5S(N)(=O)=O)ccc43)cc12,clearance [2]: 10.5 mL/min/kg; half-life [3]: 4 h; bioavailability [4]: 66%; Activity (Plasma): 28 µM; Vd [5]: 2 L/kg
–,–,> 5200 nM,CS(=O)(=O)c1ccccc1-c1ccc(NC(=O)c2cc(C(F)(F)F)nn2-c2ccc3onc(N)c3c2)c(F)c1,–
> 6300 nM,1400 nM,> 4200 nM,CS(=O)(=O)c1ccccc1-c1ccc2c(c1)C(O)CCN2C(=O)c1cc(C(F)(F)F)nn1-c1ccc2onc(N)c2c1 (racemic),–
–,–,–,CN(C)Cc1nccn1-c1ccc(NC(=O)c2cc(C(F)(F)F)nn2-c2ccc3onc(N)c3c2)c(F)c1 [RAZAXABAN],clearance [2]: 18.3 mL/min/kg; Vdss (Canis familiaris): 3.4 L/kg

# — ChEMBL document CHEMBL1140556, “Design, structure-activity relationship, and pharmacokinetic profile of pyrazole-based indoline factor Xa inhibitors” (Bioorg Med Chem Lett, 2007)
